Results collected from several papers.
Compare with care: the assays were run in different laboratories.
Cell line: PC-3
Read-out: cell growth or viability

With CC(C)(C)OC(=O)c1cccc(NC(=O)C2CCCN(C(=O)c3cc(C(F)(F)F)cc(C(F)(F)F)c3)C2)c1 (stereo not shown) the inhibition was 0% (WST-1; 100 µM).
COc1ccc(-c2ccc(-c3ccc(C(=N)N)nc3)s2)cc1Cl gave a GI50 of 1780 nM.
With O=C(N/N=C/CN1CCOCC1)Nc1cc2c(Nc3ccc(F)c(Cl)c3)ncnc2cc1O[C@H]1CCOC1 the IC50 was 3390 nM (MTT; 72 h).
With O=C(Nc1cccc(Oc2ccccn2)c1)C1CCCN(C(=O)c2cc(C(F)(F)F)cc(C(F)(F)F)c2)C1 (stereo not shown) the inhibition was 0% (WST-1; 100 µM).
O=C(N/N=C/c1cccn1CCN1CCCC1)Nc1cc2c(Nc3ccc(F)c(Cl)c3)ncnc2cc1O[C@H]1CCOC1 gave an IC50 of 1900 nM (MTT; 72 h).
With Cc1cc(C)cc(COc2cc3c(cc2OCc2cc(C)cc(C)c2)[C@H]2C[C@](O)(Cc4cn(Cc5ccc6ccccc6c5)nn4)C[C@H](C)N2CC3)c1 the IC50 was 264 nM (MTT).
COc1ccnc(COc2ccc(NC(=O)Nc3ccc(Cl)c(C(F)(F)F)c3)cc2)c1OC gave an IC50 of > 100000 nM (MTT; 72 h).
The GI50 of Cc1ncsc1-c1ccc(CNC(=O)[C@@H]2C[C@@H](O)CN2C(=O)[C@@H](NC(=O)CCCCCCCCCC(=O)N2CCN(CC[C@H](NC(=O)C3(N)CCN(c4ncnc5[nH]ccc45)CC3)c3ccc(Cl)cc3)CC2)C(C)(C)C)cc1 is reported as 180 nM (72 h).
With O=C(CN1C(=O)/C(=C/c2ccccn2)SC1=S)Nc1ccccc1 the inhibition was 30.5% (MTT; 10 µM).
With O=C(N/N=C/CN1CCCCC1)Nc1cc2c(Nc3ccc(F)c(Cl)c3)ncnc2cc1O[C@H]1CCOC1 the IC50 was 810 nM (MTT; 72 h).
COc1cccc(NC(=O)CN2C(=O)/C(=C/c3ccccc3)SC2=S)c1 has an inhibition of 17.8% (MTT; 10 µM).
The inhibition of COc1cccc(NC(=O)C2CCCN(C(=O)c3cc(C(F)(F)F)cc(C(F)(F)F)c3)C2)c1 (stereo not shown) is reported as 0% (WST-1; 100 µM).
The IC50 of Cc1cc(C)cc(COc2cc3c(cc2OCc2cc(C)cc(C)c2)[C@H]2C[C@](O)(Cc4cn(Cc5cnccn5)nn4)C[C@H](C)N2CC3)c1 is reported as 480 nM (MTT).
COc1ccc(C(=O)/C=C/c2cc3c(cc2Br)OCO3)cc1S(N)(=O)=O has a GI50 of 6800 nM (SRB; 48 h).
COc1cc2ncnc(Nc3ccc(F)c(Cl)c3)c2cc1NC(=O)N/N=C/CN(C)C gave an IC50 of 2780 nM (MTT; 72 h).
For O=C(CN1C(=O)/C(=C/c2ccc[nH]2)SC1=S)Nc1ccccc1, the inhibition was 22.7% (MTT; 10 µM).
For CC/C(=C(\c1ccccc1)c1ccc(OCCN(C)C)cc1)c1ccccc1, the EC90 was 31000 nM (ATP luminescence; 72 h).
The GI50 of COc1ccc(C(=O)/C=C/c2ccc(Cl)c(Cl)c2)cc1S(N)(=O)=O is reported as 1900 nM (SRB; 48 h).
The inhibition of COc1cc2c(c(OC)c1OC)-c1ccc(OC)c(=O)cc1[C@@H](NC(C)=O)CC2 is reported as 58.6% (MTT; 10 µM).
